Data on 24 compounds can be found in ChEMBL document CHEMBL3045020, “Insect antifeedant activity of flavones and chromones against Spodoptera litura” (2003).

This experiment deals with Spodoptera litura. As to the kind of experiment: Antifeedant activity against Spodoptera litura F. by choice leaf disk assay. It counts as functional. Summed up:
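Antifeedant value calculated from the rate of leaf consumption. A straight line was fitted to the bioassay points to obtain the ED50.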
Consider `COc1cc2oc(C)cc(=O)c2c(OC)c1OC`, for which the ED50 came out at 0.41 umol/cm2.
Then `COc1ccc2c(=O)cc(C)oc2c1`, with over 10 umol/cm2; and `COc1cc(OC)c2c(=O)cc(C)oc2c1`, with over 10 umol/cm2.
With `Cc1ccc2c(=O)cc(C)oc2c1` [2,7-DIMETHYLCHROMONE] the figure was 0.102 umol/cm2.
With `COc1ccc(-c2oc3c(OC)c(OC)c(OC)c(O)c3c(=O)c2OC)cc1` [5-HYDROXYAURANETIN] the figure was 0.11 umol/cm2; with `O=c1cc(-c2ccccc2)oc2ccc(O)cc12` [6-HYDROXYFLAVONE], over 10 umol/cm2; with `COc1ccc2oc(-c3ccccc3)cc(=O)c2c1` [6-METHOXYFLAVONE], 0.15 umol/cm2.
In turn, `Cc1ccc2oc(-c3ccccc3)cc(=O)c2c1` [6-METHYLFLAVONE] yielded an ED50 of 0.035 umol/cm2.
In turn, `O=c1cc(-c2ccccc2)oc2cc(O)ccc12` [7-HYDROXYFLAVONE] displayed an ED50 of over 10 umol/cm2.
Then `COc1ccc2c(=O)ccoc2c1` [7-METHOXYCHROMONE], with 0.096 umol/cm2; and `COc1ccc2c(=O)cc(-c3ccccc3)oc2c1` [7-METHOXYFLAVONE], with 0.059 umol/cm2.
Regarding `O=c1cc(-c2ccc(O)cc2)oc2cc(O)cc(O)c12` [APIGENIN], the ED50 was over 10 umol/cm2.
The compound `O=c1cc(-c2ccccc2)oc2cc(O)c(O)c(O)c12` [BAICALEIN] yielded an ED50 of 0.96 umol/cm2.
With `O=c1ccoc2ccccc12` [CHROMONE] the figure was 0.168 umol/cm2; with `O=c1cc(-c2ccccc2)oc2cc(O)cc(O)c12` [CHRYSIN], 2.5 umol/cm2; with `O=c1cc(-c2ccccc2)oc2ccccc12` [FLAVONE], 0.11 umol/cm2.
`COc1cc(O)c2c(=O)cc(-c3ccccc3)oc2c1O` [ISOWOGONIN] displayed an ED50 of over 10 umol/cm2.
With `O=c1cc(-c2ccc(O)c(O)c2)oc2cc(O)cc(O)c12` [LUTEOLIN] the figure was over 10 umol/cm2; with `COc1cc2oc(-c3ccccc3)cc(=O)c2c(O)c1OC` [MOSLOFLAVONE], over 10 umol/cm2.
With `COc1ccc(-c2cc(=O)c3c(OC)c(OC)c(OC)c(OC)c3o2)cc1OC` [NOBILETIN] the figure was 5.6 umol/cm2; with `O=c1cc(-c2ccccc2)oc2c(O)c(O)cc(O)c12` [NORWOGONIN], 1.52 umol/cm2.
With `COc1c(O)cc2oc(-c3ccccc3)cc(=O)c2c1O` [OROXYLIN A] the figure was over 10 umol/cm2.
`COc1ccc(-c2cc(=O)c3c(OC)c(OC)c(OC)c(OC)c3o2)cc1` [TANGERETIN] showed an ED50 of 0.28 umol/cm2.
With `COc1c(O)cc(O)c2c(=O)cc(-c3ccccc3)oc12` [WOGONIN] the figure was 2 umol/cm2.
